Assay results: paper PMC5598375 (Toxicology Reports, 2014)
Marks after values point to notes of the source that are not given here.

Key:
[1] = test system: 48 h-larvae mwh +/+ flr^3; assay: Wing spot test; format: in vivo, Drosophila melanogaster; details: for Small single spots (1–2 cells), statistical diagnosis / Total spots, statistical diagnosis: m = 2; for Small single spots (1–2 cells), statistical diagnosis / Total spots, statistical diagnosis / Large single spots (>cells), statistical diagnosis / Twin spots, statistical diagnosis: vs control; for Large single spots (>cells), statistical diagnosis / Twin spots, statistical diagnosis: m = 5
Outline: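 Crosses: mwh/mwh females × flr3/TM3,Bds males mated 2 h, eggs laid over 2 h. 48 h larvae were collected on 20% sucrose, washed in 24 ± 1 °C water, held 24 h in the dark on filter paper with PP-IX (0–69 mM in 5% sucrose), then fed CrO3 (0.025–2.5 mM) in instant medium, in triplicate. Non-Ser wings were scored at 40× for small (1–2 cells), large and twin spots. Frei–Würgler one-sided test, α=β=0.05, m multiplication factor.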

[2] = test system: 48 h-old mwh+/+flr^3 larvae; assay: Toxicity test; format: in vivo, Drosophila melanogaster; details: for % of non-viable larvae / No. of viable larvae ± SEM: 500 larvae

With [O]=[Cr](=[O])=[O] [CrO3, chromium trioxide] the “Large single spots (>cells) per wing” value ([1]; CrO3 0.025 mM, 120 wings) was 0.04 spots per wing, the “Large single spots (>cells), number of spots” value (from here on “Large single spots … of spots”) ([1]; CrO3 0.025 mM, 120 wings) was 5 and the “Small single spots (1–2 cells) per wing” value ([1]; CrO3 0.025 mM, 120 wings) was 0.26 spots per wing. For the same compound, the “Small single spots (1–2 cells), number of spots” value (“Small single spots … of spots” below) ([1]; CrO3 0.025 mM, 120 wings) was 31, the “Total spots per wing” value ([1]; CrO3 0.025 mM, 120 wings) was 0.33 spots per wing and the “Total spots, number of spots” value ([1]; CrO3 0.025 mM, 120 wings) was 40. The “Twin spots per wing” value ([1]; CrO3 0.025 mM, 120 wings) was 0.03 spots per wing, the “Twin spots, number of spots” value ([1]; CrO3 0.025 mM, 120 wings) was 4 and the “Small single spots (1–2 cells), statistical diagnosis” value ([1]; CrO3 0.025 mM) was “−”. The “Total spots, statistical diagnosis” value ([1]; CrO3 0.025 mM) was “−”, the “Large single spots (>cells), statistical diagnosis” value ([1]; CrO3 0.025 mM) was “−” and the “Statistical significance of spot induction vs control” value ([1]; CrO3 0.25 mM and higher, all kinds of spots) was “Statistical significant differences were found for all kinds of spots”. For the same compound, the “Large single spots (>cells) per wing” value ([1]; CrO3 0.25 mM, 150 wings) was 0.11 spots per wing, the “Large single spots … of spots” value ([1]; CrO3 0.25 mM, 150 wings) was 16 and the “Small single spots (1–2 cells) per wing” value ([1]; CrO3 0.25 mM, 150 wings) was 0.43 spots per wing. The “Small single spots … of spots” value ([1]; CrO3 0.25 mM, 150 wings) was 64, the “Total spots per wing” value ([1]; CrO3 0.25 mM, 150 wings) was 0.59 spots per wing and the “Total spots, number of spots” value ([1]; CrO3 0.25 mM, 150 wings) was 88. For the same compound, the “Twin spots per wing” value ([1]; CrO3 0.25 mM, 150 wings) was 0.05 spots per wing, the “Twin spots, number of spots” value ([1]; CrO3 0.25 mM, 150 wings) was 8 and the “Small single spots (1–2 cells), statistical diagnosis” value ([1]; CrO3 0.25 mM) was “+”. The “Total spots, statistical diagnosis” value ([1]; CrO3 0.25 mM) was “+”, the “Large single spots (>cells), statistical diagnosis” value ([1]; CrO3 0.25 mM) was “−” and the “Twin spots, statistical diagnosis” value ([1]; CrO3 0.25 mM) was “+”. For the same compound, the “Large single spots (>cells) per wing” value ([1]; CrO3 1.25 mM, 118 wings) was 0.36 spots per wing, the “Large single spots … of spots” value ([1]; CrO3 1.25 mM, 118 wings) was 42 and the “Small single spots (1–2 cells) per wing” value ([1]; CrO3 1.25 mM, 118 wings) was 0.63 spots per wing. The “Small single spots … of spots” value ([1]; CrO3 1.25 mM, 118 wings) was 74, the “Total spots per wing” value ([1]; CrO3 1.25 mM, 118 wings) was 1.12 spots per wing and the “Total spots, number of spots” value ([1]; CrO3 1.25 mM, 118 wings) was 132. For the same compound, the “Twin spots per wing” value ([1]; CrO3 1.25 mM, 118 wings) was 0.14 spots per wing, the “Twin spots, number of spots” value ([1]; CrO3 1.25 mM, 118 wings) was 16 and the “Small single spots (1–2 cells), statistical diagnosis” value ([1]; CrO3 1.25 mM) was “+”. The “Total spots, statistical diagnosis” value ([1]; CrO3 1.25 mM) was “+”, the “Large single spots (>cells), statistical diagnosis” value ([1]; CrO3 1.25 mM) was “+” and the “Twin spots, statistical diagnosis” value ([1]; CrO3 1.25 mM) was “+”. For the same compound, the “Large single spots (>cells) per wing” value ([1]; CrO3 2.0 mM, 80 wings) was 0.52 spots per wing, the “Large single spots … of spots” value ([1]; CrO3 2.0 mM, 80 wings) was 42 and the “Small single spots (1–2 cells) per wing” value ([1]; CrO3 2.0 mM, 80 wings) was 0.81 spots per wing. The “Small single spots … of spots” value ([1]; CrO3 2.0 mM, 80 wings) was 65, the “Total spots per wing” value ([1]; CrO3 2.0 mM, 80 wings) was 1.79 spots per wing and the “Total spots, number of spots” value ([1]; CrO3 2.0 mM, 80 wings) was 143. The “Twin spots per wing” value ([1]; CrO3 2.0 mM, 80 wings) was 0.45 spots per wing, the “Twin spots, number of spots” value ([1]; CrO3 2.0 mM, 80 wings) was 36 and the “Small single spots (1–2 cells), statistical diagnosis” value ([1]; CrO3 2.0 mM) was “+”. The “Total spots, statistical diagnosis” value ([1]; CrO3 2.0 mM) was “+”, the “Large single spots (>cells), statistical diagnosis” value ([1]; CrO3 2.0 mM) was “+” and the “Twin spots, statistical diagnosis” value ([1]; CrO3 2.0 mM) was “+”. For the same compound, the “Large single spots (>cells) per wing” value ([1]; CrO3 2.5 mM, 120 wings) was 1.97 spots per wing, the “Large single spots … of spots” value ([1]; CrO3 2.5 mM, 120 wings) was 236 and the “Small single spots (1–2 cells) per wing” value ([1]; CrO3 2.5 mM, 120 wings) was 2.87 spots per wing. The “Small single spots … of spots” value ([1]; CrO3 2.5 mM, 120 wings) was 344, the “Total spots per wing” value ([1]; CrO3 2.5 mM, 120 wings) was 6.95 spots per wing and the “Total spots, number of spots” value ([1]; CrO3 2.5 mM, 120 wings) was 834. For the same compound, the “Twin spots per wing” value ([1]; CrO3 2.5 mM, 120 wings) was 2.11 spots per wing, the “Twin spots, number of spots” value ([1]; CrO3 2.5 mM, 120 wings) was 254 and the “Small single spots (1–2 cells), statistical diagnosis” value ([1]; CrO3 2.5 mM) was “+”. For the same compound, the “Total spots, statistical diagnosis” value ([1]; CrO3 2.5 mM) was “+”, the “Large single spots (>cells), statistical diagnosis” value ([1]; CrO3 2.5 mM) was “+” and the “Twin spots, statistical diagnosis” value ([1]; CrO3 2.5 mM) was “+”. For the same compound, the “Frequency of mutation relative to the control group” value ([1]; higher CrO3 concentration (2.5 mM)) was 20 times, the “% of non-viable larvae” value ([2]; CrO3 0.25 mM) was 10% and the “No. of viable larvae ± SEM” value ([2]; CrO3 0.25 mM) was 448 ± 0.3. For the same compound, the “No. of viable larvae ± SEM” value ([2]; CrO3 2.0 mM) was 325 ± 2.8, the “% of non-viable larvae” value ([2]; CrO3 2.0 mM, significant to p < 0.05 compared with control) was 35 ^* % and the Mortality ([2]; CrO3 2.5 mM) was 61%. For the same compound, the “Reduction of viability over the control” value ([2]; CrO3 2.5 mM) was 45%, the “No. of viable larvae ± SEM” value ([2]; CrO3 2.5 mM) was 194 ± 0.8 and the “% of non-viable larvae” value ([2]; CrO3 2.5 mM, significant to p < 0.05 compared with control) was 61 ^* %. The “Toxicity compared to the control” value ([2]; CrO3 2 and 2.5 mM) was “toxic”.
